Measured values from ChEMBL document CHEMBL4513216, “Probing the Open Global Health Chemical Diversity Library for Multistage-Active Starting Points for Next-Generation Antimalarials” (ACS Infect Dis, 2020).

Assay: Toxicity liver stage against HepG2, at 10uM
Format: cell-based
Design: test concentration 10 uM, cell line HepG2-A16-CD81EGFP
Details: human, HepG2-A16-CD81EGFP cells; read-out: INHIBITION
Summary of the method: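 Uninfected HepG2-A16-CD81EGFP cells, 3 × 10^3 per well, 1536-well, plated on prespotted compound at 10 μM final, parasite-free screening media added to match infected plates; puromycin 10 μM positive, DMSO 0.5% negative; run in parallel with 48 h PbLuc assay at 37 °C, 5% CO2; viability by CellTiter-Glo luminescence, normalized to controls.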

SMILES | cytotoxicity at 10 µM [%]
F[C@@H]1CN(Cc2nccs2)C[C@@H]1OCc1nc2cnccc2[nH]1 | 4.15
O=C(NC1CCCCC1)c1cc(Br)cnc1N1CCCCC1 | 2.22
Cn1nc(-c2ccccc2)c(Br)c1C(=O)O | -48.3
Cc1n[nH]c2c1C(c1cccnc1)SCC(=O)N2 (centres undefined) | -7.46
COc1ccc(N2CCN(C(=O)COc3nccc(C)n3)CC2)cc1 | -6.16
COC(CNC(=O)C1CCN(S(C)(=O)=O)CC1)c1ccc(C)s1 (centres undefined) | -0.0506
CCS(=O)(=O)N1CCC2(CCN(CC(=O)N(C)C)C2=O)CC1 | 5.68
O=C(c1ccnnc1)N1C[C@@H](OCc2cccnc2)[C@H]2OCCC[C@H]21 | 5.03
Cc1nn(C)c(=O)c2nn(-c3cccc(Cl)c3)c(C)c12 | 3.79
CC1(C)OCC(CNC(=O)c2cnn(-c3cc(Cl)ccc3Cl)c2N)O1 (centres undefined) | 2.84
CC(C)N1CCc2c(C#N)c(NCc3ccco3)n3cnnc3c2C1 | -2.02
Cc1nc2[nH]cnc(NCCN3CCOCC3)c-2n1 | 3.22
Cc1cn([C@@H]2CC3(CCNCC3)OC[C@@]2(C)O)c(=O)[nH]c1=O | -5.6
O=C1CCOC[C@]2(CN(Cc3ccccc3)C[C@H]2c2ccccc2)N1 | -14.1
Cc1noc(C)c1-c1nc(C2CCCN(C(=O)CN)C2)ccc1CO (centres undefined) | -3.11
CCn1cc(S(=O)(=O)N2CCC(C3CCCCN(C)C3=O)CC2)c(C)n1 (centres undefined) | 6.58
CN([C@@H]1CC[C@@H](N2CCCC2)[C@@H]1O)S(=O)(=O)c1ccccc1 | -4.29
Cc1cc(C)nc(C2CCN(c3ccncn3)C2)n1 (centres undefined) | -0.419
OC1(Cn2ccc3ccncc32)CCN(Cc2ccccn2)CC1 | 2.42
CN1CCN(C(=O)CCC(=O)c2cccs2)Cc2ccccc21 | -57.8
COc1cc(Br)c(S(=O)(=O)NC(=O)C(C)OC)cc1OC (centres undefined) | -22.9
Cc1ccccc1CN1CCCN(S(=O)(=O)N(C)C2CCCCC2)CC1 | 11.5

SMILES | cytotoxicity at 10 µM [%]
Cc1csc(CCNC(=O)N2CCC(C(N)=O)CC2)n1 | -2.71
Cc1cccc(CCC(=O)Nc2ccnn2C2CCS(=O)(=O)C2)c1 (centres undefined) | 0.499
O=C(NCCNc1ccccn1)NC1CCOC2(CCCCC2)C1 (centres undefined) | -8.8
NC(=O)C1CN(c2ccc3cc(Br)ccc3n2)CCO1 (centres undefined) | 4.94
CC1CCCN(C(=O)c2ccc(N(C)Cc3cnn(C)c3)nc2)C1 (centres undefined) | 2.22
Cc1c(Br)cccc1S(=O)(=O)NCc1ccnn1C | 43
CCOc1ncccc1CNC(=O)CN1CCCCCC1=O | 2.92
CC(C)Cc1noc(CN2CCCN(C(=O)c3ccccc3Cl)CC2)n1 | -5.95
CCc1csc(C2CCCN(C(=O)c3ccc(OC)nc3)C2)n1 (centres undefined) | 4.65
CC(NC(=O)Cc1ccon1)c1ccc(OCC2CC2)c(F)c1 (centres undefined) | 5.47
O=C(NCCc1nnc2n1CCC2)NCC1(c2ccccc2)CC1 | -7.35
CC(C)c1ncncc1C(=O)NCCN1CCCCC1C (centres undefined) | -6.06
CSCC(CCO)NC(=O)Nc1ccc(C)cc1Br (centres undefined) | -11.8
CNc1cc(N2CCCC2CNCc2cccs2)ncn1 (centres undefined) | -12.3
CN(C)S(=O)(=O)c1ccc2c(c1)N(Cc1nccn1C)CC2 | -3.42
COc1ccccc1-c1cc(NC(=O)CCC2CCCO2)[nH]n1 (centres undefined) | -0.394
CCn1nc2c(cc1=O)CN(Cc1ccc(-n3cccn3)cc1)CC2 | -134
Cc1cc(C)n(-c2ccc(C(C)NS(N)(=O)=O)cc2)n1 (centres undefined) | -7.76
Cc1ccc(C)c(CS(=O)(=O)CC(=O)Nc2ccc(F)cc2F)c1 | 3.28
O=C1CCN(C(=O)CCc2cc(Br)cs2)CCN1 | -2.1
CCN(Cc1csc(CS(C)(=O)=O)n1)c1cccc(CO)c1 | -10
COc1cc(OC)c(CNC(=O)NCC(=O)N(C)C)c(OC)c1 | 3.27

SMILES | cytotoxicity at 10 µM [%]
CCOC(C)c1noc(CN(C)C(=O)C2C(C)(C)C2(C)C)n1 (centres undefined) | 9.5
CC(C)COC(C)C(=O)NCCNC(=O)C(C)C (centres undefined) | -15.2
CC(Cn1cccn1)NCc1nc(-c2ccc3c(c2)OCO3)no1 (centres undefined) | -12.4
O=C(Nc1ncn(Cc2cccc(Br)c2)n1)C1CCC1 | 11.4
Cc1cc(C)n(Cc2ccc(C(=O)NCCN3CCOCC3)cc2)n1 | -14.8
CCc1nnc2n1CCN(C(=O)c1cnc3ccccc3n1)C2 | -7.7
CN(C)Cc1cnc2n1CCN(C(=O)C1CC=CC1)CC2 | -81.3
Cc1ccc2c(c1)C1(CCN(C(N)=O)CC1)CN2C(=O)N(C)C | -79.1
COCCNC(=O)c1cc2c(c3ccccc3n2C)n1C(=O)N(C)C | -72.6
Cc1cc(C(=O)N2CCn3c(COCC4CCCC4)cnc3C2C)on1 (centres undefined) | 3.18
Cc1cc(C(=O)N2CC[C@@H]3CN(S(C)(=O)=O)CCO[C@@H]3C2)c(C)o1 | 3.52
CS(=O)(=O)N1CCC2(CC1)CC(CC(=O)NC1CC1)c1ccccc12 (centres undefined) | -0.105
CCN(Cc1nc(COC)no1)Cc1ccccc1OCC(=O)O | -51.6
NC(=O)c1cnc2n1CCN(C(=O)c1cccc(Cn3cccn3)c1)C2 | 4.35
OC1(CN2CCC(Oc3cccc(C(F)(F)F)c3)CC2)CNCCOC1 (centres undefined) | -5.43
Cc1ccnc(CC(C)N(C)c2cc(C3CCNCC3)nc(C)n2)c1 (centres undefined) | -46.2
Cc1ccc(CN2C[C@H]3C(=O)N(CC4CC4)C[C@@]3(C(=O)O)C2)c(F)c1F | 7.47
Cc1cc(C(=O)N2CCC(n3nc(C)cc3C)C2)c2ccc(F)cc2n1 (centres undefined) | -5.08
O=C1CCC2(CCCN(C(=O)c3ccoc3)C2)CN1Cc1ccncc1 (centres undefined) | 3.06
CCc1nc(C)sc1CN1CCc2[nH]nc(-c3ccc(F)c(F)c3)c2C1 | 5.57
C=Cc1ccc(C(=O)N2CCCC(Nc3ccc(F)c(F)c3)C2)cc1 (centres undefined) | -9.03
CSc1ccccc1C(=O)N(C)Cc1nncn1C(C)C | 3.92

SMILES | cytotoxicity at 10 µM [%]
O=C(CCc1ccco1)N1CCC(Oc2ccccc2)(C(=O)O)CC1 | 1.46
Cn1ccc2c(-c3ccc(NCCO)nn3)ccnc21 | -5.56
Cc1nc2ccccc2n1Cc1cc(C(=O)N(C)C2CCOCC2)no1 | 25.7
CCN(CC)CCn1ccnc1-c1[nH]cnc1C | -8.88
N[C@@H]1c2ccccc2C2(CCN(C(=O)c3ccc(Cl)cn3)CC2)[C@H]1O | -2.21
CC(C)NS(=O)(=O)c1cc(C(=O)O)cc(-c2ccccc2CN(C)C)c1 | 6.41
Cc1cc2cc(C(=O)N[C@@H]3CC[C@@H](N4CCOCC4)[C@@H]3O)ccc2o1 | -1.85
O=C1NCC2(CCCN(Cc3ccccc3F)C2)Oc2ccccc21 (centres undefined) | 6.12
CNC(=O)COc1cccc(CNC(=O)c2c(C)noc2C(C)C)c1 | -2.8
O=C(Cc1cccc(F)c1)NCCNc1ncccn1 | -6.71
Cc1nc(C)n(CC2CN(Cc3cccc4ccccc34)CCO2)n1 (centres undefined) | -2.64
Cc1noc(C)c1CCC(=O)N1CCCC(n2cccn2)C1 (centres undefined) | -7.81
CN(Cc1ccccn1)C(=O)c1nc(S(C)(=O)=O)n2ccccc12 | -8.01
CCn1ccnc1CN1CCN(C(C)C(=O)NC2CCCC2)CC1 (centres undefined) | -4.86
CCNc1cc2c(nn1)CCN(C(=O)c1cccc(CSC)c1)C2 | -12.7
CN(Cc1noc(C2CC2)n1)C1CCN(CCn2cc(C#N)cn2)C1 (centres undefined) | -9.1
Cc1nn(C)c(Cl)c1C1CCCN1C(=O)c1cccn1C (centres undefined) | -5.53
CC(=O)Nc1nc(C(=O)N2CCCC2Cn2cccn2)cs1 (centres undefined) | -5.42
Cc1cccc(C(=O)N(C)C2CCN(c3ccccn3)CC2)c1C | 1.84
Cc1noc(CN2CCN(C(=O)c3ccccn3)CC2)n1 | 1.35
CCOCCCn1c(NC(=O)c2ccc(C)nc2)nc2ccccc21 | -6.95
Cc1nn(C)c(C)c1C1COCCN1C(=O)c1ccccc1 (centres undefined) | -10.2

SMILES | cytotoxicity at 10 µM [%]
CCc1ncc2c(n1)CN(Cc1nc(-c3ccsc3)oc1C)CC2 | -8.6
O=C(Nc1cccc(CNCc2cccs2)c1)C1CCCC1 | -4.59
Cn1ccnc1CN1CCN(c2ccc(C#N)cn2)CC1 | -4.2
CCCOc1cccc(CNC(=O)CN2CCN(C)CC2C)c1 (centres undefined) | -7.57
Cn1cnc(S(=O)(=O)NCCN2CCCCCC2=O)c1Cl | -14.2
CC(C)C(C(=O)N1CCC(N(C)c2cccnn2)CC1)n1cncn1 (centres undefined) | -7.44
CN(CC(=O)N(C)C1CCCCC1)C1CCc2ccccc21 (centres undefined) | -7.44
CCN1CCC(CNC(=O)C2(c3cccc(C)c3)CC2)C1 (centres undefined) | 1.42
Cc1cnn(C2CCCN(C(=O)C3=NN(C)C(=O)CC3)C2)c1 (centres undefined) | -3.71
O=C(c1cccc2cccnc12)N1CCCN(c2cccnn2)CC1 | -3.2
Cc1ccc(CN(Cc2ccccn2)C2CC(C)(C)NC(C)(C)C2)s1 | 2.7
O=C(NCc1ccco1)[C@@H]1CCO[C@@H]2CCN(c3ncccn3)C[C@@H]21 | -68.3
CC(C)CNC(=O)[C@H]1CCS(=O)(=O)[C@@H]2CN(Cc3cccc(Cl)c3)C[C@H]12 | -7.06
c1ncn(Cc2cnc3n2CCN(Cc2ccsc2)CC3)n1 | 6.2
CNC(=O)[C@H]1C[C@@H]2CN(C(=O)c3ccccn3)C[C@@H]2N1S(C)(=O)=O | -1.37
Cc1ccsc1CN1CC[C@H]2OCC[C@@]2(C(=O)N2CCCO2)C1 | -4
O=S(=O)(C1CC1)N1CCO[C@H]2[C@@H](Oc3cccnc3)CC[C@@H]21 | -5.96
CCO[C@@H]1CCN(C(=O)c2ccc[nH]2)[C@@H]1Cc1cccnc1 | -80.2
O=C1CCC2(CCCN(Cc3nccs3)C2)N1CC1CC1 (centres undefined) | -68.4
Cc1nc(CN2CCO[C@@H]3CN(Cc4cccs4)C[C@@H]3C2)cs1 | 6.11
O=C1COC2(CCN(CC3CC3)CC2)CN1c1ccccc1 | -14.6
